# Assay results from publication PMC8906099 (Current Research in Parasitology & Vector-borne Diseases, 2021).
# Where two headings read alike, the source gives them in different places.
# Columns and labels:
# [1] = test system: intracellular amastigotes of T. cruzi CA-I/72 strain; assay: Time-course study against intracellular amastigotes; format: cell-based; conditions: Trypanosoma cruzi
# Outline: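 CA-I/72 trypomastigotes were incubated with C2C12 cells for 48 h to form intracellular amastigotes. Test compound was then added (0.19–100 μM, 2-fold, 0.1% DMSO), with benznidazole and DMSO controls. Incubation ran 8, 12, 24 or 48 h at 37 °C, 5% CO2. Growth inhibition was read by DAPI high-content imaging. IC50 came from sigmoid fits of the normalised infection ratio. Time trend was tested by linear regression and ANOVA.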
# [2] = test system: trypomastigotes of T. cruzi (Sylvio X10/4 strain); assay: Trypanocidal activity against trypomastigotes; format: cell-based; conditions: Trypanosoma cruzi, 72 h, read-out: IC50 ± SD, trypomastigotes
# Outline: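 Sylvio X10/4 trypomastigotes were taken from amastigote culture supernatant and seeded at 1 × 10^6 per well. Test compound was added at 0.19–100 μM (0.1% DMSO), with benznidazole (0.019–10 μM) and DMSO controls. Incubation was 72 h at 37 °C, 5% CO2. Viability was read with resazurin (40 μM in PBS), fluorescence 530/630 nm. IC50 came from sigmoid dose–response fits.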
# [3] = test system: amastigotes of T. cruzi Brazil strain; assay: Trypanocidal activity against intracellular amastigotes in C2C12 cells; format: cell-based; conditions: Trypanosoma cruzi, C2C12, 72 h, read-out: IC50 ± SD, amastigotes
# Outline: (§1)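 Trypomastigotes from C2C12 co-culture (DMEM, 10% FBS, 25 mM HEPES, pH 7.2) were seeded with C2C12 cells at a 1:15 infection rate. Test compound (0.19–100 μM, 2-fold, 0.1% DMSO) was added at the start. After 72 h at 37 °C, 5% CO2, cells were stained with DAPI 2 h and imaged confocally. Amastigote and host nuclei were told apart by size. IC50 came from sigmoid fits of the infection ratio normalised to controls. Mean ± SD, three experiments in triplicate.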
# [4] = test system: non-infected LLC-MK2 cells; assay: Cytotoxicity in non-infected cells; format: cell-based, monkey; conditions: non-infected LLC-MK2 CC50 / IC50 amastigotes CA-I/72 strain, 72 h
# Outline: (§2)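 LLC-MK2 monkey kidney cells, grown in RPMI with 10% FBS at 37 °C and 5% CO2, were plated and after 24 h exposed to test compound (0.19–100 μM, 2-fold dilutions, 0.1% DMSO) for 72 h at 37 °C. Controls were untreated cells, 0.4% DMSO and 15% Triton. After a PBS wash, MTT (2 mg/ml) was added for 4 h, and absorbance read at 450/620 nm. SI is CC50 divided by the 72 h CA-I/72 intracellular amastigote IC50.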
# [5] = Cytotoxicity in non-infected cells; format: cell-based, monkey; conditions: monkey, non-infected LLC-MK2 cells
# Outline: as §2
# [6] = test system: amastigotes of T. cruzi Sylvio X10/7 strain; assay: Trypanocidal activity against intracellular amastigotes in C2C12 cells; format: cell-based, Trypanosoma cruzi
# Outline: as §1
# [7] = Cytotoxicity in non-infected cells; format: cell-based, murine; conditions: mouse, non-infected C2C12 cells
# Outline: (§3)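 Non-infected C2C12 cells (5 × 10^4 per well) were plated for 24 h. Test compound (0.19–100 μM, 2-fold, 0.1% DMSO) was then added for 72 h at 37 °C. Controls were untreated, DMSO 0.4% and Triton 15%. After a PBS wash, MTT (2 mg/ml) was added for 4 h, and absorbance was read at 450 nm (reference 620 nm). CC50 came from sigmoid fits. SI = CC50/IC50 against CA-I/72 amastigotes at 72 h.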
# non-infected C2C12 cells = assay: Cytotoxicity in non-infected cells; format: cell-based, murine; conditions: non-infected C2C12 CC50 / IC50 amastigotes CA-I/72 strain, 72 h
# Outline: as §3
# [8] = Cytotoxicity in infected C2C12 cells after 72 h; format: cell-based, murine; conditions: mouse
# Outline: (§4)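 C2C12 cells were infected with trypomastigotes (1:15) together with test compound (0.19–100 μM, 0.1% DMSO) for 72 h at 37 °C, 5% CO2. Host nuclei were counted by DAPI high-content imaging. Viability was the cell count relative to the DMSO-control mean. CC50 came from sigmoid fits. SI = CC50/IC50 against intracellular amastigotes of the same strain at 72 h.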
# [9] = test system: C2C12 cells infected with intracellular amastigotes of T. cruzi (CA-I/72 strain); assay: Time-course cytotoxicity in infected C2C12 cells; format: cell-based, murine; conditions: infected C2C12 vs amastigotes CA-I/72, time-course
# Outline: (§5)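 This uses the CA-I/72 time-course infection format: a 48 h pre-infection of C2C12 cells, then test compound at 0.19–100 μM for 8, 12, 24 or 48 h, with DAPI imaging. Host viability was the total host cell count divided by the mean count of 0.1% DMSO controls. CC50 came from sigmoid fits. SI = CC50/IC50 against amastigotes at the matching time.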
# [10] = Time-course cytotoxicity in infected C2C12 cells; format: cell-based, murine; conditions: mouse
# Outline: as §5
# [11] = test system: amastigotes of T. cruzi Sylvio X10/4 strain; assay: Trypanocidal activity against intracellular amastigotes in C2C12 cells; format: cell-based; conditions: Trypanosoma cruzi, C2C12, 72 h, read-out: IC50 ± SD, amastigotes
# Outline: as §1
# [12] = test system: amastigotes of T. cruzi CA-I/72 strain; assay: as above; format: cell-based; conditions: Trypanosoma cruzi, C2C12, 72 h, read-out: IC50 ± SD, amastigotes
# Outline: as §1
# [13] = test system: several Streptococcus species; conditions: ref Vieira et al., 2018; cited from earlier work
# infected C2C12 cells = assay: Cytotoxicity in infected C2C12 cells after 72 h; format: cell-based, murine; conditions: 72 h
# Outline: as §4
# female BALB/c mice = assay: Acute oral toxicity test in mice; format: in vivo; conditions: for DA/TA (dead animals/total animals) / Mortality / Signs of toxicity: 14 days
# Outline: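 Six-week-old female BALB/c mice (25–30 g), five per group. Single oral dose of 300 or 1,000 mg/kg test compound in Tween 80/ethanol/water (7:3:90), with a vehicle group. Clinical signs (ataxia, tremor, salivation, ptosis, seizures and others) watched continuously for 1 h, periodically over 24 h, then daily to day 14. Mortality recorded.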
# [14] = read-out: IC50 over the incubation times evaluated
# [15] = Trypanosoma cruzi, C2C12, 72 h, read-out: IC50 ± SD, amastigotes, Sylvio X10/7 strain, 72 h incubation
# [16] = C2C12 cells infected with T. cruzi Brazil strain
# [17] = C2C12 cells infected with T. cruzi CA-I/72 strain
# [18] = C2C12 cells infected with T. cruzi Sylvio X10/4 strain
# [19] = C2C12 cells infected with T. cruzi Sylvio X10/7 strain
# [20] = infected C2C12, Sylvio X10/7 strain
SMILES,"IC50 ([1]; 8 h, read-out: IC50 ± SD) [µM]","IC50 ([1]; 12 h, read-out: IC50 ± SD) [µM]","IC50 ([1]; 24 h, read-out: IC50 ± SD) [µM]","IC50 ([1]; 48 h, read-out: IC50 ± SD) [µM]",IC50 [2] [µM],IC50 [3] [µM],SI (CC50/IC50) [4],CC50 at 72 h [5] [µM],"IC50 [6, 15] [µM]",CC50 at 72 h [7] [µM],"CC50 at 72 h [8, 16] [µM]","CC50 at 72 h [8, 17] [µM]","CC50 at 72 h [8, 18] [µM]","CC50 at 72 h [8, 19] [µM]",CC50 at 8 h [10] [µM],CC50 at 12 h [10] [µM],CC50 at 24 h [10] [µM],CC50 at 48 h [10] [µM],IC50 [11] [µM],IC50 [12] [µM],also measured
"O=C(Cn1ccnc1[N+](=O)[O-])NCc1ccccc1 [BZ, benznidazole, reference compound]",> 10,6.85 ± 1.56,5.97 ± 1.2,1.54 ± 0.36,1.16 ± 0.04,1.28 ± 0.64,82.92,168 ± 2.98,1.19 ± 0.25,37.9 ± 1.54,> 10,> 10,> 10,> 10,> 10,3.98 ± 0.31,3.48 ± 0.7,0.27 ± 0.07,4.12 ± 1.02,2.02 ± 0.12,"IC50 [1, 14]: 1.54 to 10 µM; SI (CC50/IC50) (non-infected C2C12 cells): 18.73; SI (CC50/IC50) ([9]; 12 h): 0.58; SI (CC50/IC50) ([9]; 24 h): 0.58; SI (CC50/IC50) ([9]; 48 h): 0.17"
"O=C(/C=C/c1ccc(Cl)cc1)/C=C/c1ccc(Cl)cc1 [DBA 5, (1E,4E)-1,5-bis-(4-chlorophenyl)penta-1,4-dien-3-one]",> 100,> 100,> 100,> 100,73.7 ± 2.08,6.37 ± 0.03,1.13,38.1 ± 1.81,25.3 ± 1.34,38.3 ± 1.69,12.4 ± 2.29,15.5 ± 1.25,11.8 ± 7.74,4.06 ± 2.31,93.29 ± 0.42,10.6 ± 1.26,0.3 ± 0.02,0.2 ± 0.01,56.9 ± 1.86,33.6 ± 1.39,"IC50 [1, 14]: > 100 µM; MIC [13]: 100 µg/mL; SI (CC50/IC50) (non-infected C2C12 cells): 1.13; SI (CC50/IC50) (infected C2C12 cells; infected C2C12, CA-I/72 strain): 0.45; SI (CC50/IC50) (infected C2C12 cells; infected C2C12, Sylvio X10/4 strain): 0.20; SI (CC50/IC50) (infected C2C12 cells; [20]): 0.16"
"COc1cc(/C=C/C(=O)CC(=O)/C=C/c2ccc(O)c(OC)c2)ccc1O [CUR, reference compound]",> 100,> 100,51.6 ± 1.26,2.25 ± 0.65,9.89 ± 0.51,11.2 ± 1.05,–,32.5 ± 0.49,11.6 ± 4.93,18 ± 0.42,2.36 ± 1.24,6.71 ± 0.7,1.91 ± 0.02,3.37 ± 1.33,60.3 ± 1.54,9.95 ± 1.17,1.88 ± 0.17,0.47 ± 0.09,20 ± 2.61,2.71 ± 0.47,"Acute toxicity (general signs of toxicity or mortality) (female BALB/c mice; oral doses 300 and 1,000 mg/kg, 14-day period): no toxic effects; DA/TA (dead animals/total animals) (female BALB/c mice; single oral dose 300 mg/kg): 0/5; Mortality (female BALB/c mice; single oral dose 300 mg/kg): 0%; Signs of toxicity (female BALB/c mice; single oral dose 300 mg/kg): None; DA/TA (dead animals/total animals) (female BALB/c mice; single oral dose 1,000 mg/kg): 0/5; Mortality (female BALB/c mice; single oral dose 1,000 mg/kg): 0%; Signs of toxicity (female BALB/c mice; single oral dose 1,000 mg/kg): None"
"COc1cc(OC)c(/C=C/C(=O)/C=C/c2c(OC)cc(OC)cc2OC)c(OC)c1 [DBA 4, (1E,4E)-1,5-bis-(2,4,6-trimethoxyphenyl)penta-1,4-dien-3-one]",> 100,> 100,> 100,34.5 ± 0.94,> 100,> 100,≥ 10,50.1 ± 7.92,33.1,53.7 ± 1.26,0.09 ± 0.11,0.6 ± 0.16,0.11 ± 0.1,0.37 ± 0.14,> 100,60.4 ± 1.11,2.98 ± 0.24,0.66 ± 0.29,> 100,5.01 ± 1.14,"SI (CC50/IC50) ([4]; listed as 4): 10.00; IC50 ([6]; read-out: IC50 ± SD, amastigotes, Sylvio X10/7 strain, 72 h incubation): 33.1 ± 2.05 µM; SI (CC50/IC50) (non-infected C2C12 cells): > 10; SI (CC50/IC50) (non-infected C2C12 cells; listed as 4): 10.71; SI (CC50/IC50) (infected C2C12 cells; infected C2C12, CA-I/72 strain): 0.12; SI (CC50/IC50) (infected C2C12 cells; [20]): 0.01; SI (CC50/IC50) ([9]; 48 h): 0.01"
